Assay results from different studies.
Compare with care: the assays were run in different laboratories.
Target: Alpha-2B adrenergic receptor (ADRA2B, Homo sapiens, UniProt P18089)
Concentration: 10 µM
Residues used in one study (P18089 1-450): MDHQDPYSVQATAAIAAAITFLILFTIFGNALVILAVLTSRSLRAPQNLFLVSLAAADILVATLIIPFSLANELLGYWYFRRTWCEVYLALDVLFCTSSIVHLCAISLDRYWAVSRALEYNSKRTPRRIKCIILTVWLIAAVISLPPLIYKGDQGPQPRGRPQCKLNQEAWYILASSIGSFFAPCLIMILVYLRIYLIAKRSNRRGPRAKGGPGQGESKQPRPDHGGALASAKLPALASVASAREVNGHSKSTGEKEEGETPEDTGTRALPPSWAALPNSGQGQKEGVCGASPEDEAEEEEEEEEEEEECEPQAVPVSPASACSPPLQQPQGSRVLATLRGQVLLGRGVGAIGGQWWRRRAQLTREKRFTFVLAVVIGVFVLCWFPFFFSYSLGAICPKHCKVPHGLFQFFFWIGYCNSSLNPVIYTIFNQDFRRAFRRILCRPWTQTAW

O=C1c2ccccc2C(=O)N1CC#Cc1ccc2c(c1)C=C([N+](=O)[O-])C(C(F)(F)F)O2 (stereo not drawn)  inhibition (ligand displacement, radioligand): 70%
Oc1cccc(Nc2nc(-c3ccc(F)cc3F)cs2)c1  inhibition (cell-free assay): -29.7%
CN(C)C(=O)Cn1cc(-c2nc(C3(c4ccc(-c5cnc(N)nc5)cc4)CC3)no2)cn1  inhibition (cell-free assay): -3.57%
O=[N+]([O-])C1=Cc2cc(I)ccc2OC1C(F)(F)F (stereo not drawn)  inhibition (ligand displacement, radioligand): 66%
CCN(CC)c1ccc(C2Nc3ccc(C(=O)c4ccccc4)cc3NC3=C2C(=O)CC(C)(C)C3)cc1 (stereo not drawn)  inhibition (ligand displacement, radioligand): -8%
N#Cc1cc(Cn2c(N3CCCC3)nc3ccccc32)ccc1F  inhibition (ligand displacement): 18.7%
O=C(NNS(=O)(=O)c1ccccc1F)c1cc(F)cc(-c2ccccn2)c1  inhibition (cell-free assay): -3.78%
CCCNc1nc2ccccc2n1Cc1ccc(Cl)cc1  inhibition (ligand displacement): 83%
COc1cc(NC(C)=O)c(Cl)cc1C(=O)Nc1nccs1  inhibition (cell-free assay): -12.7%
